# In PubChem BioAssay AID488976 (Southern Research Specialized Biocontainment Screening …, 2010):
# Calls of active or inactive are those of the source.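 How the source made its calls: active means cell viability under 70% at any tested concentration, a measure not printed in our tables; inactive means the rest.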
# System: HEp-2 viability, ATP luminescence
# Test: HEp-2 cell cytotoxicity, dose response, cytotoxicity control for RSV inhibitor project, ATP luminescence, purified and synthesized compounds (AID 488976)
# Method in brief: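 Material: HEp-2 cells without virus | Medium: DMEM/F12 | Doses: 8-point twofold dilution series, 50 to 0.39 µM final, 0.5% DMSO | Incubation: Six-day compound exposure of cells at 37 °C | Detection: Luminescent CellTiter-Glo signal | Measure: % viability versus median cell-only signal, CC50 via 4-parameter fit | Controls: Cell-only wells without compound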
row,SMILES,CC50
1,Cc1ccc(NC(=O)C2CCCN2S(=O)(=O)c2ccc3ncccc3c2)c(C)c1 (configuration not stated),> 50 µM (inactive)
2,Cc1ccc(NC(=O)C2CCCN2S(=O)(=O)c2ccccc2)c(C)c1 (configuration not stated),> 50 µM (inactive)
3,Cc1ccc(NC(=O)C2CCCN2C(=O)c2cccc3cccnc23)c(C)c1 (configuration not stated),> 50 µM (inactive)
4,Cc1ccc(NC(=O)C2CCCN2S(=O)(=O)c2cccc3cnccc23)c(C)c1 (configuration not stated),> 50 µM (inactive)
5,O=C(Nc1ccc(C(F)(F)F)cc1[N+](=O)[O-])O[C@H]1[C@H](Cc2ccccc2)NS(=O)(=O)[C@H]2C[C@@H]3C=C[C@]12O3,22.1 µM
6,CSc1ncccc1C(=O)Nc1nc(C(C)(C)C)cs1,28.7 µM
7,Cc1ccc(NC(=O)[C@@H]2CCCN2S(=O)(=O)c2cccc3cccnc23)c(C)c1,38.9 µM
8,Cc1ccc(NC(=O)C2CCCN2S(=O)(=O)c2cccc3cccnc23)c(C)c1 (configuration not stated),40.5 µM
9,Cc1csc(NC(=O)c2cccnc2)n1,> 50 µM (inactive)
10,Cc1ccc(NC(=O)C2CCCN2S(C)(=O)=O)c(C)c1 (configuration not stated),> 50 µM (inactive)
11,Cc1ccc(NC(=O)C2CCCN2C(=O)c2ccccc2)c(C)c1 (configuration not stated),> 50 µM (inactive)
12,Cc1ccc(NC(=O)C(C)NS(=O)(=O)c2cccc3cccnc23)c(C)c1 (configuration not stated),> 50 µM (inactive)
13,Cc1ccc(NC(=O)C2CCCN2Cc2cccc3cccnc23)c(C)c1 (configuration not stated),13.3 µM
14,CSc1ncccc1C(=O)Nc1nc(C)cs1,> 50 µM (inactive)
15,Cc1ccc(NC(=O)CNS(=O)(=O)c2cccc3cccnc23)c(C)c1,> 50 µM (inactive)
16,Cc1ccc(NC(=O)C2CCCN2S(=O)(=O)c2cccc3ccccc23)c(C)c1 (configuration not stated),17.8 µM
17,Cc1ccc(NC(=O)[C@H]2CCCN2S(=O)(=O)c2cccc3cccnc23)c(C)c1,38 µM
